According to the RNAGym collection of RNA variant scans (doi:10.1126/science.aae0568):
This sample holds only a part of the variants without activity.

B1: tRNA (parent)
chain: GUUCCGUUGGCGUAAUGGUAACGCGUCUCCCUCCUAAGGAGAAGACUGCGGGUUCGAGUCCCGUACGGAACG

Variants of: B1
Assay: yeast fitness relative to wild type (ratio to wild type); higher = fitter; tRNA-Arg(CCU), competitive growth, 37 C, YPD
Procedure, shortened: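 Genotype frequency changes were the basis for Darwinian fitness relative to wild type. The frequencies came from 100-nucleotide paired-end sequencing of gene amplicons from the start population and each end population of pooled yeast strains with tRNA-Arg(CCU) gene variants at the native locus. Competition ran in YPD at 37°C for 24 hours in six replicates, genotypes needed ≥ 100 starting reads, and estimates < 0.5 were set to 0.5.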

Variant	yeast fitness
C27G C33A U47A	≤ 0.5
C27G C31A C46A G56C	≤ 0.5
C27A G63C G68C	0.524
C27U A36U G44A	≤ 0.5
C27U A45G C49G A65C	≤ 0.5
C27G A70G	0.718
C27U A36G G50A G58A A69C	≤ 0.5
C27G C55U G67C	≤ 0.5
C27G A42C A70U	≤ 0.5
C27G G41C G68C	0.626
C27G A42C C62G	0.561
C27G G48C G52C C62G	≤ 0.5
C27G C33U A45U	0.568
C27G U32A G39A	0.572
C27G A43G C49U	0.59
C27U A42U C62U	0.559
C27A U28A C30G G67A	0.587
C27G C61G	0.554
C27G C61A	0.582
C27U A40C G58A A70C	0.511
C27G C34A A40G	0.644
C27G C31U G68A	≤ 0.5
C27A U32G	0.595
C27G C49U A65U A70G	≤ 0.5

Variant	yeast fitness
C27A U47A G56C	0.694
C27G C29G C46A A65G C66U	≤ 0.5
C27G G48C A69G	≤ 0.5
C27G C31U U53C C66A	≤ 0.5
C27A U35C A42U C55A	≤ 0.5
C27U A65C A70C	0.69
C27U A36C G39C G48C G63U	0.547
C27A G44C U59A	≤ 0.5
C27G A40U C55U	≤ 0.5
C27G A57C U59A C62G G68A	0.532
C27G A42G A69U	≤ 0.5
C27A U54A	0.727
C27A U54C	0.991
C27A U64A A69C	0.703
C27G A57C C62U	0.511
C27G C33U G44C C49U	≤ 0.5
C27G U28A C30G C31U G67A	0.519
C27G A36C A42U C66U	≤ 0.5
C27A U53G	0.651
C27A G44A A69C	≤ 0.5
C27G A36G C66G	0.548
C27G C62A	0.516
C27G C62G	0.695
C27U A36U G38C A43C	≤ 0.5

Variant	yeast fitness
C27A U47G A69C	≤ 0.5
C27G A37C G39A A45C	0.646
C27U A45C C55G G58C	≤ 0.5
C27G A36U C46U G67A	0.54
C27G U28C C61U	≤ 0.5
C27G G50A	0.654
C27U A36U A43G C46U	0.559
C27G A40U A57U C66A	≤ 0.5
C27G A37C G52C	≤ 0.5
C27U A36U U54A A69C	0.624
C27G A37G A57C G68C A69C	≤ 0.5
C27G C55A A70U	≤ 0.5
C27G C29A C62U	0.647
C27G U53C	≤ 0.5
C27G C46U C60U A69U	≤ 0.5
C27G C31A A37C G50A C61G	≤ 0.5
C27G A42G U64C	≤ 0.5
C27U A37C A40U A43U	0.541
C27G U53G A70G	≤ 0.5
C27U A70G	0.988
C27U A70C	1.03
C27U A70U	0.988
C27G A45G	0.722
C27G A37C A40G C46U	0.578

Variant	yeast fitness
C27U A43U C55U A69C	≤ 0.5
C27G A37G G52U C61U G67A	≤ 0.5
C27G C46U A69C	0.735
C27G A37U A43G	≤ 0.5
C27G C49U	0.614
C27G C49G	0.621
C27U A43C U59A	0.645
C27G A42C A65C	≤ 0.5
C27G C33G G39A C46U C60G	≤ 0.5
C27G C31A G58C	≤ 0.5
C27G C49U C62U A65U	≤ 0.5
C27A U47C U64C A70C	0.535
C27A G51C	0.704
C27G U32C U54C C62U	≤ 0.5
C27G G67A	0.637
C27G G67C	0.677
C27G C46U C61G G68U	≤ 0.5
C27G A37U C49G U64C A69C	≤ 0.5
C27G C34A C46G C55A	≤ 0.5
C27G A42U A43U	0.594
C27G A43G U47G A70G	≤ 0.5
C27G C46U C60U	0.626
C27G C34G U54A A70U	≤ 0.5
C27G U28C C62G	≤ 0.5

Variant	yeast fitness
C27G C30U G38C G58A	0.679
C27G C33G G51C C60U C61U	≤ 0.5
C27G C29U	0.578
C27A G56A A65U C66A	≤ 0.5
C27A U28C	0.775
C27G C49U C60A	≤ 0.5
C27G G39A C46U A70G	≤ 0.5
C27G A40U A70C	≤ 0.5
C27G C30G C31U U54C	≤ 0.5
C27A U47A G56C A69C	0.894
C27G C31U U53C	0.573
C27G C33A A65U	≤ 0.5
C27G C55G	≤ 0.5
C27G C55U	≤ 0.5
C27G G52C	0.549
C27G G52A C60G A69U A70C	0.514
C27A G52U C55A	≤ 0.5
C27U A43C C60A	≤ 0.5
C27G A43C	0.611
C27U A57C	0.676
C27U A57U	0.668
C27U A57G	0.959
C27G A43C C46U C60U	0.748
C27U A43C	0.965

Variant	yeast fitness
C27U A43G	0.898
C27G U53A G63A	≤ 0.5
C27G A57U U59C	0.508
C27U A36C C61U	≤ 0.5
C27G G39A G67A	0.59
C27G C34G C55G U59C C60U G67U	≤ 0.5
C27U A43C U59A C62U	0.517
C27U A36G A37G G56C	≤ 0.5
C27G C46G U53G G58C C61A	≤ 0.5
C27G A36G G63C C66U	≤ 0.5
C27G A43U U53C	≤ 0.5
C27G G44C A45G A65G	≤ 0.5
C27G A36G A70U	≤ 0.5
C27G C46U G50A C66U	≤ 0.5
C27G G39A C46U G68A	≤ 0.5
C27G C31U C60A	0.602
C27G U28A	0.596
C27A G63A	0.88
C27G C46U G50A	0.599
C27G C33A G48A G51C	≤ 0.5
C27G G50C C60G	≤ 0.5
C27G G39A C46U C66U	≤ 0.5
C27G G38C C55U	≤ 0.5
C27G A43C C46U G58A	1.02

Variant	yeast fitness
C27G A43U U59G G68C	≤ 0.5
C27A U28A A70U	≤ 0.5
C27U A36C G39C G48C G63U A70U	0.636
C27G G39C	0.585
C27G C33U A69C	0.544
C27G C31G A69U	≤ 0.5
C27G C30U A42U	0.651
C27G C34A G68C	≤ 0.5
C27G G41A A57C C62A	≤ 0.5
C27G C31G C61G A69U	0.55
C27G C46A G51A	0.525
C27U A36C G68C	0.602
C27G A43U A57G	≤ 0.5
C27G C66A	≤ 0.5
C27G C66U	0.621
C27G C66G	0.579
C27G U47C	0.652
C27A G56C C62A A65C	0.611
C27G C31A A70C	0.539
C27G G39C G52A	≤ 0.5
C27G G56A A70U	0.531
C27G U47G C49U C66U	0.584
C27G C31U C46G G51C	≤ 0.5
